Assay results published in ChEMBL document CHEMBL1124337, “Structure-activity relationships in prazosin-related compounds. Effect of replacing a piperazine ring with an alkanediamine moiety on alpha 1-adrenoreceptor blocking activity” (J Med Chem, 1989).

What was measured:
[1] = biological target: T1, Adrenergic receptor alpha-2 (Rattus norvegicus, UniProt P22086+P19328+P22909); assay: Antagonist activity for Alpha-2 adrenergic receptor against clonidine in rat vas deferences; format: functional
T1 sequence (P22086 whole entry): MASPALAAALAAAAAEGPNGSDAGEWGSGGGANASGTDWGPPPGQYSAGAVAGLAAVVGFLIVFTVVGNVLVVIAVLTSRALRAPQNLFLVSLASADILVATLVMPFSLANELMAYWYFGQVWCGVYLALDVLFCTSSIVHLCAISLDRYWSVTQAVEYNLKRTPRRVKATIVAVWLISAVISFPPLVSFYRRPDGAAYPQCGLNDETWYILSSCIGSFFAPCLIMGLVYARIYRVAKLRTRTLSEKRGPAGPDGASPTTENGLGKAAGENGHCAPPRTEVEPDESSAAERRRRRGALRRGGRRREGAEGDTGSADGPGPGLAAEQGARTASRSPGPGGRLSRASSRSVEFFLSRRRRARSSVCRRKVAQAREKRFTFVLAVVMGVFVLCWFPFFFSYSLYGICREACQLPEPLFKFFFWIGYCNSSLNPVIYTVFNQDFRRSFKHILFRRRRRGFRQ
T1 sequence (P19328 whole entry): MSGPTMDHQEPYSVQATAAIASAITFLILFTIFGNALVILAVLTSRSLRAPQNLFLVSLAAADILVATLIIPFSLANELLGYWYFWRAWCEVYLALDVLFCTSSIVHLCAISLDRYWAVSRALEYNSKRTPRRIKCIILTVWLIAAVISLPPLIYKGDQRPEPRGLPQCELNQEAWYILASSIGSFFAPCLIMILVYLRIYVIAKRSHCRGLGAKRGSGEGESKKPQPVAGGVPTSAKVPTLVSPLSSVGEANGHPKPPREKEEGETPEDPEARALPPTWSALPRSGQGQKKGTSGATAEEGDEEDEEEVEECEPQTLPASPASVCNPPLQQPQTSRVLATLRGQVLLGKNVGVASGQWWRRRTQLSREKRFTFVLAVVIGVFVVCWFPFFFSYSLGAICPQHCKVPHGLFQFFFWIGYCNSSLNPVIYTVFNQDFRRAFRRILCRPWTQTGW
T1 sequence (P22909 whole entry): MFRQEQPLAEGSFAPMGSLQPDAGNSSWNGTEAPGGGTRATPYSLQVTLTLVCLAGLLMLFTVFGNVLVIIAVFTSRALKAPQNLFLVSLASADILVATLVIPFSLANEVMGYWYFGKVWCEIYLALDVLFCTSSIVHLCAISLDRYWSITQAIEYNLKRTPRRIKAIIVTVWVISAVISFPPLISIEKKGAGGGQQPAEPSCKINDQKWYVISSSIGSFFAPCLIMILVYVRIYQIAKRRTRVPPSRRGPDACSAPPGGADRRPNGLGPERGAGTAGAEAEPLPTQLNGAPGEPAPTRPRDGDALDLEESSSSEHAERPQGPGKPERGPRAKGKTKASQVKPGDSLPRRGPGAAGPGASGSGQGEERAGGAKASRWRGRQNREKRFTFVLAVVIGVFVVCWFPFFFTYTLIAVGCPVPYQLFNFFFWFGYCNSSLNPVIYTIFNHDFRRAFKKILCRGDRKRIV

[2] = biological target: T2, Adrenergic receptor alpha-1 (Rattus norvegicus, UniProt P15823+P23944+P43140); assay: Antagonist activity for Alpha-1 adrenergic receptor against norepinephrine in rat vas deferences; format: functional
T2 sequence (P15823 whole entry): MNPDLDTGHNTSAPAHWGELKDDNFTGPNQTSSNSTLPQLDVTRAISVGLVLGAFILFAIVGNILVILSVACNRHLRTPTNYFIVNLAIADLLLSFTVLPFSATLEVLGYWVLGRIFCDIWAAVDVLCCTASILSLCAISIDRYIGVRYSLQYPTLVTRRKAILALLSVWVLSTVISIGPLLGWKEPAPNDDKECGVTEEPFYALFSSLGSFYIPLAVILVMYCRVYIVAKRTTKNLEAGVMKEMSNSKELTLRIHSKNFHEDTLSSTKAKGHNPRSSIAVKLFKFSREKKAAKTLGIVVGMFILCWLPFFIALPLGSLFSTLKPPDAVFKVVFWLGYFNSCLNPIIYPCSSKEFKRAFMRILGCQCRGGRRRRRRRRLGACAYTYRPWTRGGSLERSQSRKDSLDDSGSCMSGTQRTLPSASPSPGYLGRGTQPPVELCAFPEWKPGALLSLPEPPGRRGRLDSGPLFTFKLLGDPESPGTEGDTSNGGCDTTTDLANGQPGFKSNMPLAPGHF
T2 sequence (P23944 whole entry): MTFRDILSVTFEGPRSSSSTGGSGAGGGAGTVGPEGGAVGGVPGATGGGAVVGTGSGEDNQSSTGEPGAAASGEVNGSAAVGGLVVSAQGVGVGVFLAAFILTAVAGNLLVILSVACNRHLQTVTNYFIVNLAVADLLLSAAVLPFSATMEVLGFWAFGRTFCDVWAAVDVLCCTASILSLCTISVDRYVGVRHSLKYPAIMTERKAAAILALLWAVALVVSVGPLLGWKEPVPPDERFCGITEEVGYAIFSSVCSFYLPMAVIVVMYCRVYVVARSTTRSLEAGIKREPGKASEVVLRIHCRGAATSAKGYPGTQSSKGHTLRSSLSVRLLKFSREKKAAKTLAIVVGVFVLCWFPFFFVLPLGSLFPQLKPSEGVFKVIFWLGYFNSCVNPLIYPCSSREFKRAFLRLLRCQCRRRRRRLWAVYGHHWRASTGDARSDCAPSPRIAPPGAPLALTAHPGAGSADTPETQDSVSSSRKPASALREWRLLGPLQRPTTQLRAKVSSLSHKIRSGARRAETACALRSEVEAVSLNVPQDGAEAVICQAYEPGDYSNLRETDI
T2 sequence (P43140 whole entry): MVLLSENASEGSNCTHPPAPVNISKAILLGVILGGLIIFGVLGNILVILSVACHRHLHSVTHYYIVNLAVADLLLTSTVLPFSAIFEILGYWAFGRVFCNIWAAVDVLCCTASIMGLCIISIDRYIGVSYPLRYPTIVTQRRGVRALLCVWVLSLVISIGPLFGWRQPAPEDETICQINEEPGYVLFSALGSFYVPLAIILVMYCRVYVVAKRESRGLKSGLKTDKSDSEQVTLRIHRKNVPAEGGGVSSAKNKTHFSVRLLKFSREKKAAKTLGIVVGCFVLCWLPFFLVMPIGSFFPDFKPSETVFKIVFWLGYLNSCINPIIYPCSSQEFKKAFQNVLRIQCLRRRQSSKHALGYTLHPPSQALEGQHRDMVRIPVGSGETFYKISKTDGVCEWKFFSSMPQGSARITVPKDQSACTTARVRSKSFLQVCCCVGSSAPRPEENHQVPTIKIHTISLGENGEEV

Rattus norvegicus = species: Rattus norvegicus; assay: Compound was tested for its effect in reducing the mean blood pressure after 2 min in male wistar rats; format: functional
In short: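 Male Wistar rats (400–490 g) under equithesin (3 mL/kg, then 0.8 mL/kg ip, with supplements every 90–120 min). Dosing was a single pulse iv injection into the jugular vein of 100 μg/kg in 30 μL, flushed with 100 μL saline, after a vehicle-only control. Carotid mean arterial pressure was followed over time as % decrease, given as mean ± SE, with paired t test.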

[3] = biological target: T1, Adrenergic receptor alpha-2; assay: Compound evaluated for antagonist activity to alpha-2 adrenergic receptor in a competitive assay against clonidine in rat vas deferences; format: functional
In short: (§1)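 Male albino rat (175–200 g) vas deferens in 20 mL Krebs baths containing propranolol 1 μM and cocaine 10 μM, loading tension 0.5–0.8 g. Field stimulation at 0.1 Hz, 3-ms pulses, fixed 10–35 V. After ≥1 h equilibration, a cumulative clonidine curve (twitch inhibition) was run, then 30 min antagonist and a second curve. Time-matched controls were run. pA2 came from Schild plots (slope constrained to −1), three antagonist concentrations ×5, or van Rossum for two concentrations.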

[4] = biological target: T2, Adrenergic receptor alpha-1; assay: Compound evaluated for antagonist activity to alpha-1 adrenergic receptor in a competitive assay against norepinephrine in rat vas deferences; format: functional
In short: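 Epididymal portion (14 mm) of male albino rat (175–200 g) vas deferens in Krebs with propranolol 1 μM and cocaine 10 μM, tension 0.4 g, equilibrated ≥1 h. Cumulative norepinephrine contraction curves: the first was discarded and the second was the control. A third curve followed 30 min antagonist incubation. Responses were taken as % of control maximum, corrected by untreated time-controls. Dose ratios at EC50 (three concentrations ×5) gave Schild pA2 with slope constrained to −1.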

[5] = biological target: Adrenergic receptor alpha-1 (Rattus norvegicus) (UniProt P15823+P23944+P43140); assay: Selectivity ratio is the antilog of the difference between pA2 at alpha-1 and alpha-2 adrenergic receptors
In short: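 Ratio calculated as the antilog of the difference between the pA2 values from the norepinephrine (α1, epididymal vas deferens) and clonidine (α2, field-stimulated vas deferens) Schild analyses in rat tissue.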

[6] = biological target: T1, Adrenergic receptor alpha-2; assay: Compound evaluated for antagonist activity to Alpha-2 adrenergic receptor in a competitive assay against clonidine in rat vas deferences; format: functional; in short: as §1

Row | SMILES | pA2 [1] | pA2 [2] | also measured
1 | COc1cc2nc(N(C)CCN(C)C(=O)c3ccco3)nc(N)c2cc1OC | 5.52 | 6.7 | 
2 | COc1cc2nc(NCCCCCCCCNC(=O)c3ccco3)nc(N)c2cc1OC | 4.78 | 7.22 | 
3 | COc1cc2nc(N3CCN(C(=O)c4ccco4)CC3)nc(N)c2cc1OC [PRAZOSIN] |  |  | Reduction (Rattus norvegicus): 38.5%
4 | COc1cc2nc(N(C)CCCCCCCN(C)C(=O)c3ccco3)nc(N)c2cc1OC | 6.55 | 8.6 | 
5 | COc1cc2nc(NCCCCCCNC(=O)c3ccco3)nc(N)c2cc1OC |  |  | pA2 [3]: 4.51; pA2 [4]: 7.88; Ratio [5]: 2340
6 | COc1cc2nc(NCCCCCCN(C)C(=O)c3ccco3)nc(N)c2cc1OC | 5.76 | 8.17 | 
7 | COc1cc2nc(N(C)CCCCCN(C)C(=O)c3ccco3)nc(N)c2cc1OC | 6.68 | 8.83 | 
8 | COc1cc2nc(NCCCCNC(=O)c3ccco3)nc(N)c2cc1OC |  |  | pA2 [3]: 6.03; pA2 [4]: 8.25; Ratio [5]: 170
9 | COc1cc2nc(NCCCNC(=O)c3ccco3)nc(N)c2cc1OC |  |  | pA2 [3]: 5.99; pA2 [4]: 8.01; Ratio [5]: 105
10 | COc1cc2nc(NCCCCCNC(=O)c3ccco3)nc(N)c2cc1OC |  |  | pA2 [3]: 5.01; pA2 [4]: 7.72; Ratio [5]: 513
11 | COc1cc2nc(N(C)CCCCN(C)C(=O)c3ccco3)nc(N)c2cc1OC | 6.5 | 8.15 | 
12 | COc1cc2nc(N(C)CCNC(=O)c3ccco3)nc(N)c2cc1OC |  | 8.03 | pA2 [6]: 5.2

Second part, led by results:

Row | pA2 [1] | pA2 [2] | SMILES | also measured
13 | 6.45 | 7.41 | COc1cc2nc(N(C)CCCN(C)C(=O)c3ccco3)nc(N)c2cc1OC | 
14 | 5.98 | 8.53 | COc1cc2nc(N(C)CCCCCCNC(=O)c3ccco3)nc(N)c2cc1OC | 
15 | 6.31 | 8.1 | COc1cc2nc(N(C)CCCCCCCCN(C)C(=O)c3ccco3)nc(N)c2cc1OC | 
16 | 5.04 | 7.54 | COc1cc2nc(NCCCCCCCNC(=O)c3ccco3)nc(N)c2cc1OC | 
17 | 5.37 | 8.28 | COc1cc2nc(NCCNC(=O)c3ccco3)nc(N)c2cc1OC | 
18 | 6.84 | 8.93 | COc1cc2nc(N(C)CCCCCCN(C)C(=O)c3ccco3)nc(N)c2cc1OC | Reduction (Rattus norvegicus): 57.5%
